≈ marks a conversion by molar mass, not a printed value.
How the values were obtained:
[1] = biological target: T1, Growth hormone secretagogue receptor type 1 (Homo sapiens, UniProt Q92847); test: Displacement of [125I-His9]-ghrelin from human GRLN receptor by radioligand binding assay
In short: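 Competitive binding on isolated membranes expressing GRLN, with 125I-His-9 octanoylated ghrelin as radioligand.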

[2] = Elimination half life in Sprague-Dawley rat at 2 m/kg, iv; format: ADME, organism-based; settings: in vivo, read-out: beta t1/2
[3] = Volume of distribution at steady state in Sprague-Dawley rat at 2 m/kg, iv; format: ADME, organism-based; settings: in vivo, read-out: Vdss
[4] = Clearance in Sprague-Dawley rat at 2 m/kg, iv; format: ADME, organism-based; settings: in vivo
[5] = biological target: T1, Growth hormone secretagogue receptor type 1; test: Agonist activity at human GRLN receptor expressed in HEK293 cells assessed as calcium binding by Ca2+ bioluminescence aequorin assay; format: functional, cell-based
In short: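 HEK-293 cells expressing human GRLN. Ca2+ bioluminescence read out by aequorin. Duplicate samples, maximum tolerated interassay variability ±10%. Full agonism defined as maximal response >70% of that of octanoylated human ghrelin.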

[6] = Dissociation constant, pKa of the compound; format: physicochemical
[7] = Aqueous solubility of the compound; format: physicochemical
[8] = Cmax in Sprague-Dawley rat at 8 mg/kg, po; format: ADME, organism-based; design: dose 8 mg/kg, route oral; settings: in vivo
In short: (§1)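 Male Sprague−Dawley rats (250 ± 20 g), 3 per compound in a single experiment, gavage 8 mg/kg in physiological saline. Blood taken at 12 time points over 6 h into K3EDTA tubes. Plasma stored at −20 °C, assayed by LC-MS/MS, noncompartmental analysis.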

[9] = AUC (0 to infinity) in Sprague-Dawley rat at 8 mg/kg, po; format: ADME, organism-based; design: time infinity, dose 8 mg/kg, route oral; settings: plasma; in short: as §1
[10] = tested on: Rattus norvegicus; test: Induction of gastric emptying in overnight-fasted iv dosed Wistar rat measured after 15 mins by […] analysis; format: functional, organism-based, Stomach
In short: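 Overnight-fasted male Wistar rats (200 ± 20 g), N = 5 per point. Compound given IV in 9% 2-hydroxypropyl-β-cyclodextrin together with an oral 2% methylcellulose meal containing 0.05% phenol red (2 mL). Sacrifice 15 min later; phenol red left in stomach read at 560 nm. […] Metoclopramide positive control at 10 mg/kg IV.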

[11] = Oral bioavailability in Sprague-Dawley rat at 8 mg/kg; settings: in vivo

T1 sequence (Q92847 whole entry): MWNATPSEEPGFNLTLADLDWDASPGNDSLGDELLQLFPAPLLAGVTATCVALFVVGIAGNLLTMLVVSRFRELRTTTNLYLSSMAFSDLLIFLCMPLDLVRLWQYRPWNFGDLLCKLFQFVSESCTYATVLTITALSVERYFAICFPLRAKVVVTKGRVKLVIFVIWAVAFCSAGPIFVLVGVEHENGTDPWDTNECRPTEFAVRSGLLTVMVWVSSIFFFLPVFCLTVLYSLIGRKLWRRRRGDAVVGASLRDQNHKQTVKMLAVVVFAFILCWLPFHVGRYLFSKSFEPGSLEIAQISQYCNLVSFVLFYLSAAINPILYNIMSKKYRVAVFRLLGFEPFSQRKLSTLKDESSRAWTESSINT

## CC(C)[C@@H]1NC[C@@H](C)Oc2ccccc2CCCNC(=O)[C@@H](Cc2ccc(F)cc2)NC(=O)[C@@H](C)N(C)C1=O
[1]
  Ki: 104 nM
[2]
  half-life: 34 min
[3]
  Vd: 2 L/kg
[4]
  clearance: 40 mL/min/kg

## CC(C)C[C@@H]1NCCOc2ccccc2CCCNC(=O)[C@@H](Cc2ccccc2)NC(=O)[C@@H](C)N(C)C1=O
[1]
  Ki: 25 nM

## CCC[C@@H]1NCCOc2ccccc2CCCNC(=O)[C@@H](Cc2ccccc2)NC(=O)[C@@H](C)N(C)C1=O
[1]
  Ki: 16 nM
[5]
  EC50: 40 nM
[6]
  pKa: 6.45

## C[C@@H]1C(=O)N[C@H](Cc2ccc(F)cc2)C(=O)NCCCc2ccccc2OCCN[C@@H](C2CC2)C(=O)N1C
[1]
  Ki: 7.3 nM
[2]
  half-life: 14 min
[3]
  Vd: 1.4 L/kg
[4]
  clearance: 72 mL/min/kg

## CCCC[C@H]1NC(=O)CN(C)C(=O)[C@H](CCC)NCCOc2ccccc2CCCNC1=O
[1]
  Ki: 400 nM

## CCC[C@@H]1NCCOc2ccccc2CCCNC(=O)[C@@H](Cc2ccccc2)NC(=O)[C@H](C)N(C)C1=O
[1]
  Ki: 580 nM

## C[C@@H]1C(=O)N[C@H](Cc2ccc(F)cc2)C(=O)NCCCc2cccc3c2O[C@@H](CC3)CN[C@@H](C2CC2)C(=O)N1C
[1]
  Ki: 19 nM

## CC[C@H](C)[C@@H]1NCCCc2ccccc2CCNC(=O)[C@@H](Cc2ccccc2)NC(=O)[C@@H](C)N(C)C1=O
[1]
  Ki: 400 nM

## C[C@@H]1C(=O)N[C@H](Cc2ccccc2F)C(=O)NCCCc2ccccc2OCCN[C@@H](C2CC2)C(=O)N1C
[1]
  Ki: 6.2 nM

## CCC[C@@H]1NC[C@@H](C)Oc2ccccc2CCCNC(=O)[C@@H](Cc2ccc(F)cc2)NC(=O)[C@@H](C)N(C)C1=O
[1]
  Ki: 34 nM
[2]
  half-life: 29 min
[3]
  Vd: 1.7 L/kg
[4]
  clearance: 41 mL/min/kg
[7]
  solubility: 100 µg/mL (≈ 185 µM)

## C[C@@H]1C(=O)N[C@H](Cc2ccc(F)cc2)C(=O)NCCCc2cc(F)ccc2OCCN[C@@H](C2CC2)C(=O)N1C
[1]
  Ki: 58 nM

## CCC[C@H](NCCOc1ccccc1/C=C/CNC(C)=O)C(=O)N(C)CC(=O)N[C@H](Cc1ccccc1)C(N)=O
[1]
  Ki: > 10000 nM

## CC[C@H](C)[C@@H]1NCCOc2ccccc2CCCNC(=O)[C@@H](Cc2ccccc2)NC(=O)[C@@H](C)N(C)C1=O
[1]
  Ki: 6.4 nM

## C[C@@H]1CN[C@@H](C2CC2)C(=O)N(C)[C@H](C)C(=O)N[C@H](Cc2ccc(F)cc2)C(=O)NCCCc2ccc(F)cc2O1
[1]
  Ki: 61 nM
[8]
  Cmax: 750 nM
[9]
  AUC(0-inf): 2.08 µM·h
[2]
  half-life: 66 min
[3]
  Vd: 0.9 L/kg
[4]
  clearance: 9 mL/min/kg
[10]
  EC50: 1.38 mg/kg
[11]
  bioavailability: 15%

## C[C@@H]1CN[C@@H](C2CC2)C(=O)N(C)[C@H](C)C(=O)N[C@H](Cc2ccc(Cl)cc2)C(=O)NCCCc2ccccc2O1
[1]
  Ki: 15 nM
[5]
  EC50: 18 nM
[8]
  Cmax: 670 nM
[9]
  AUC(0-inf): 1.23 µM·h
[2]
  half-life: 41 min
[3]
  Vd: 1.4 L/kg
[4]
  clearance: 24 mL/min/kg
[10]
  EC50: 0.84 mg/kg
[11]
  bioavailability: 22%

## CC[C@H](C)[C@@H]1NCCCc2ccccc2CCCNC(=O)[C@@H](Cc2ccccc2)NC(=O)[C@@H](C)N(C)C1=O
[1]
  Ki: 81 nM

## CN1CC(=O)N[C@H](Cc2ccccc2)C(=O)NCCCc2ccccc2OCCN[C@@H](CCCCN)C1=O
[1]
  Ki: 1100 nM

## CC[C@H](C)[C@@H]1NCCCCCCCCNC(=O)[C@@H](Cc2ccccc2)NC(=O)[C@@H](C)N(C)C1=O
[1]
  Ki: 1500 nM

## CC[C@H]1NC(=O)[C@H]([C@@H](C)CC)NC[C@@H](C)Oc2ccccc2CCCNC(=O)[C@@H](Cc2ccccc2)NC1=O
[1]
  Ki: 35 nM

## CN1CC(=O)N[C@H](Cc2ccccc2)C(=O)NCCCc2ccccc2OCCN[C@@H](Cc2ccccc2)C1=O
[1]
  Ki: 670 nM

## CC[C@H](C)[C@@H]1NCCOc2ccccc2CCNC(=O)[C@@H](Cc2ccccc2)NC(=O)[C@@H](C)N(C)C1=O
[1]
  Ki: 210 nM
[5]
  EC50: 530 nM

## CCC[C@@H]1NCCOc2ccccc2CCCNC(=O)[C@H](Cc2ccccc2)NC(=O)CN(C)C1=O
[1]
  Ki: 380 nM
